Experimental data as given in ChEMBL document CHEMBL1141585, “5,5,6-Fused tricycles bearing imidazole and pyrazole 6-methylidene penems as broad-spectrum inhibitors of beta-lactamases” (Bioorg Med Chem, 2008).
Activity calls are given as the source filed them. No cut-off for these calls is given here.

Assays:
[1] = Inhibition of TEM1 beta-lactamase
Summary of the method: (§1)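 Spectrophotometric β-lactamase inhibition assay (Bush method) with nitrocefin as substrate. Tazobactam standard included in each experiment. IC₅₀ derived by curve fitting.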

[2] = tested on: Escherichia coli; assay: Antimicrobial activity against Escherichia coli GC 2905 expressing P99 beta-lactamase after 18 to 24 hrs by broth microdilution method; type: functional
Summary of the method: (§2)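 CLSI broth microdilution in Mueller–Hinton II broth. Serial dilutions of piperacillin alone or piperacillin plus inhibitor; inoculum 10⁵ CFU/ml. Piperacillin + tazobactam run as comparator. MIC read as endpoint.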

[3] = tested on: Escherichia coli; assay: Antimicrobial activity against Escherichia coli GC 2906 expressing Imi1 beta-lactamase after 18 to 24 hrs by broth microdilution method; type: functional; summary of the method: as §2; note: test concentration or dose not given here
[4] = tested on: Escherichia coli; assay: Antimicrobial activity against Escherichia coli GC 2804 expressing imp beta-lactamase after 18 to 24 hrs by broth microdilution method; type: functional; summary of the method: as §2; note: test concentration or dose not given here
[5] = tested on: Escherichia coli; assay: Antimicrobial activity against Escherichia coli GC 2805 expressing CcrA beta-lactamase after 18 to 24 hrs by broth microdilution method; type: functional; summary of the method: as §2
[6] = tested on: Escherichia coli; assay: Antimicrobial activity against Escherichia coli GC 2253 expressing IRT2 beta-lactamase after 18 to 24 hrs by broth microdilution method; type: functional; summary of the method: as §2; note: test concentration or dose not given here
[7] = tested on: Enterobacter cloacae; assay: Antimicrobial activity against Enterobacter cloacae GC 1477 expressing AmpC beta-lactamase after 18 to 24 hrs by broth microdilution method; type: functional; summary of the method: as §2; note: test concentration or dose not given here
[8] = tested on: Enterobacter cloacae; assay: Antimicrobial activity against Enterobacter cloacae GC 4142 expressing AmpC beta-lactamase after 18 to 24 hrs by broth microdilution method; type: functional; summary of the method: as §2; note: test concentration or dose not given here
[9] = tested on: Enterobacter cloacae; assay: Antimicrobial activity against Enterobacter cloacae GC 6991 expressing AmpC beta-lactamase after 18 to 24 hrs by broth microdilution method; type: functional; summary of the method: as §2; note: test concentration or dose not given here
[10] = tested on: Enterobacter cloacae; assay: Antimicrobial activity against Enterobacter cloacae GC 1475 expressing P99 beta-lactamase after 18 to 24 hrs by broth microdilution method; type: functional; summary of the method: as §2; note: test concentration or dose not given here
[11] = tested on: Serratia marcescens; assay: Antimicrobial activity against Serratia marcescens GC 1781 expressing Sme1 and AmpC beta-lactamase after 18 to 24 hrs by broth microdilution method; type: functional; summary of the method: as §2; note: test concentration or dose not given here
[12] = tested on: Pseudomonas aeruginosa; assay: Antimicrobial activity against Pseudomonas aeruginosa GC 1764 expressing AmpC beta-lactamase after 18 to 24 hrs by broth microdilution method; type: functional; summary of the method: as §2; note: test concentration or dose not given here
[13] = tested on: Stenotrophomonas maltophilia; assay: Antimicrobial activity against Stenotrophomonas maltophilia GC 1721 expressing L1 beta-lactamase after 18 to 24 hrs by broth microdilution method; type: functional; summary of the method: as §2; note: test concentration or dose not given here
[14] = Inhibition of Imi1 beta lactamase
[15] = Inhibition of AmpC beta-lactamase; summary of the method: as §1
[16] = tested on: Escherichia coli; assay: Antimicrobial activity against Escherichia coli GC 2844 after 18 to 24 hrs by broth microdilution method; type: functional; summary of the method: as §2
[17] = tested on: Escherichia coli; assay: Antimicrobial activity against Escherichia coli GC 2847 expressing TEM1 beta-lactamase after 18 to 24 hrs by broth microdilution method; type: functional; summary of the method: as §2; note: test concentration or dose not given here
[18] = tested on: Escherichia coli; assay: Antimicrobial activity against Escherichia coli GC 2920 expressing IRT2 beta-lactamase after 18 to 24 hrs by broth microdilution method; type: functional; summary of the method: as §2
[19] = tested on: Escherichia coli; assay: Antimicrobial activity against Escherichia coli GC 2883 expressing OXA10 and PSE2 beta-lactamase after 18 to 24 hrs by broth microdilution method; type: functional; summary of the method: as §2
[20] = tested on: Escherichia coli; assay: Antimicrobial activity against Escherichia coli GC 2894 expressing AmpC beta-lactamase after 18 to 24 hrs by broth microdilution method; type: functional; summary of the method: as §2
[21] = tested on: Serratia marcescens; assay: Antimicrobial activity against Serratia marcescens GC 4132 expressing AmpC beta-lactamase after 18 to 24 hrs by broth microdilution method; type: functional; summary of the method: as §2; note: test concentration or dose not given here
[22] = tested on: Escherichia coli; assay: Antimicrobial activity against Escherichia coli GC 2203 after 18 to 24 hrs by broth microdilution method; type: functional; summary of the method: as §2
[23] = tested on: Staphylococcus aureus; assay: Antimicrobial activity against Staphylococcus aureus GC 2216 after 18 to 24 hrs by broth microdilution method; type: functional; summary of the method: as §2; note: test concentration or dose not given here
[24] = tested on: Escherichia coli; assay: Antibacterial efficacy against Escherichia coli LSU 80-8 infected ip dosed CD1 mouse model; type: functional
Summary of the method: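 Female CD-1 mice, five per dose level, five dose levels per compound. Lethal intraperitoneal challenge (10–100 LD₅₀), then intravenous piperacillin alone or piperacillin plus inhibitor at a 4:1 (Pip:Inhibitor) ratio. Survival read at 7 days; ratios from three separate tests pooled; ED₅₀ by probit analysis.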

IC50 [1] [nM]	MIC [2] [µg/mL]	MIC [3] [µg/mL]	MIC [4] [µg/mL]	MIC [5] [µg/mL]	MIC [6] [µg/mL]	MIC [7] [µg/mL]	MIC [8] [µg/mL]	MIC [9] [µg/mL]	MIC [10] [µg/mL]	MIC [11] [µg/mL]	MIC [12] [µg/mL]	MIC [13] [µg/mL]	IC50 [15] [nM]	MIC [16] [µg/mL]	MIC [17] [µg/mL]	MIC [18] [µg/mL]	MIC [19] [µg/mL]	MIC [20] [µg/mL]	MIC [21] [µg/mL]	Compound	other results
2.8	8	2	< 0.06	> 64	16	16	8	16	8	1	4	> 64	1.5	2	4	2	4	2	2	O=C([O-])C1=CS[C@@H]2/C(=C\c3cn4c5c(sc4n3)COCC5)C(=O)N12.[Na+]	IC50 [14]: 100 nM; MIC [22]: 4 µg/mL; MIC [23]: 2 µg/mL; ED50 [24]: 25.3 mg/kg
1.4	4	2	< 0.06	> 64	8	16	4	16	4	1	2	> 64	2.1	2	4	2	2	2	2	O=C([O-])C1=CS[C@@H]2/C(=C\c3cn4c5c(sc4n3)CCC5)C(=O)N12.[Na+]	MIC [22]: 2 µg/mL; MIC [23]: 2 µg/mL; ED50 [24]: 19 mg/kg
1.9	4	2	< 0.06	> 64	16	32	8	16	8	1	2	> 64	0.62	2	8	2	2	4	2	O=C([O-])C1=CS[C@@H]2/C(=C\c3cn4c5c(sc4n3)CCCC5)C(=O)N12.[Na+]	IC50 [14]: 33 nM; MIC [22]: 2 µg/mL; MIC [23]: < 0.06 µg/mL; ED50 [24]: 23.3 mg/kg
4.3	16	8	< 0.06	> 64	16	64	32	16	32	2	32	> 64	4	2	32	2	8	16	8	O=C([O-])C1=CS[C@@H]2/C(=C\c3cc4oc5c(n4n3)CCOC5)C(=O)N12.[Na+]	IC50 [14]: 140 nM; MIC [22]: 4 µg/mL; MIC [23]: 16 µg/mL
2.4	2	64	< 0.06	> 64	16	> 64	8	16	2	0.5	32	> 64	1.4	2	8	2	2	2	1	O=C([O-])C1=CS[C@@H]2/C(=C\c3cn4c(n3)nc3n4CCCC3)C(=O)N12.[Na+]	IC50 [14]: 14 nM; MIC [22]: 1 µg/mL; MIC [23]: 0.25 µg/mL; ED50 [24]: 32.5 mg/kg
																				CCN1CCN(C(=O)N[C@@H](C(=O)N[C@@H]2C(=O)N3[C@@H]2SC(C)(C)[C@@H]3C(=O)O)c2ccccc2)C(=O)C1=O [PIPERACILLIN]	ED50 [24]: > 128 mg/kg
1.2	32	64	< 0.06	> 64	16	> 64	64	64	64	2	> 64	> 64	4	2	32	4	8	64	8	CCOC(=O)N1CCc2c(oc3cc(/C=C4/C(=O)N5C(C(=O)[O-])=CS[C@H]45)nn23)C1.[Na+]	IC50 [14]: 98 nM; MIC [22]: 2 µg/mL; MIC [23]: 16 µg/mL
150	32	64	0.12	> 64	32	> 64	> 64	32	32	4	64	> 64	53	2	> 64	8	16	32	32	O=C([O-])C1=CS[C@@H]2/C(=C/c3cc4oc5c(n4n3)CCOC5)C(=O)N12.[Na+]	IC50 [14]: 2900 nM; MIC [22]: 2 µg/mL; MIC [23]: 64 µg/mL
24	32	16	< 0.06	> 64	32	> 64	> 64	32	64	2	64	> 64	16	4	> 64	4	64	32	16	Cn1c2ccccc2n2cc(/C=C3/C(=O)N4C(C(=O)[O-])=CS[C@H]34)nc12.[Na+]	IC50 [14]: 50 nM; MIC [22]: 2 µg/mL; MIC [23]: 64 µg/mL
4	32	4	< 0.06	> 64	16	64	32	32	32	2	64	> 64	5.5	2	16	4	8	32	8	O=C([O-])C1=CS[C@@H]2/C(=C\c3cc4oc5c(n4n3)CCCC5)C(=O)N12.[Na+]	IC50 [14]: 160 nM; MIC [22]: 2 µg/mL; MIC [23]: 16 µg/mL

Compound	IC50 [1] [nM]	MIC [2] [µg/mL]	MIC [3] [µg/mL]	MIC [4] [µg/mL]	MIC [5] [µg/mL]	MIC [6] [µg/mL]	MIC [7] [µg/mL]	MIC [8] [µg/mL]	MIC [9] [µg/mL]	MIC [10] [µg/mL]	MIC [11] [µg/mL]	MIC [12] [µg/mL]	MIC [13] [µg/mL]	IC50 [15] [nM]	MIC [16] [µg/mL]	MIC [17] [µg/mL]	MIC [18] [µg/mL]	MIC [19] [µg/mL]	MIC [20] [µg/mL]	MIC [21] [µg/mL]	other results
C[C@]1(Cn2ccnn2)[C@H](C(=O)[O-])N2C(=O)C[C@H]2S1(=O)=O.[Na+] [TAZOBACTAM SODIUM]	100	64	2	< 0.06	> 64	2	> 64	64	> 64	64	0.5	> 64	> 64	84000	2	2	4	1	32	64	Activity [14]: inactive; MIC [22]: 1 µg/mL; MIC [23]: 0.5 µg/mL; ED50 [24]: 20 mg/kg
